Compound activity from PubChem BioAssay.
DTT redox prof – compounds producing H2O2 with reducing agent – biochemical, NIH compound library profiling, artefact control for MLSCN library redox annotation, primary screen | 200,000 tested, 0.03% active | activation, % at 10 µM | DTT-dependent redox cycling H2O2, phenol red/HRP absorbance; 100% = 100 µM peroxide control, 0% = buffer | AID 878;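 active = activation of at least 50% relative to the plate's high and low controls in the primary single-dose screen; inactive = activation below 50%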;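 also: compound incubated with DTT at 0.8 mM final as the reducing agent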
PKD1 inh – inhibitors of human PKD1 kinase; PKD1 kinase fluorescence polarization assay; 200,000 tested, 0.056% active; inhibition, % (test concentration not listed); Q15139; in the data active = inhibition above about 50%
MDM2 E3 inh – Mdm2 E3 ligase (human) inhibition; Q00987; cell-based MDM2 ubiquitination luciferase reporter, 2 h; 0 = plate control, 100 = twice control, blank-subtracted; 210,000 tested, 0.11% active; signal enhancement, % at 5 µM;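 active = signal enhancement of 30% or more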;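 also: luminescence tracks abundance of the self-degrading MDM2-luciferase fusion protein; higher signal means inhibition of MDM2 E3 ligase activity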
Target sequence (Q00987 whole entry, looked up, the tested form may be a part): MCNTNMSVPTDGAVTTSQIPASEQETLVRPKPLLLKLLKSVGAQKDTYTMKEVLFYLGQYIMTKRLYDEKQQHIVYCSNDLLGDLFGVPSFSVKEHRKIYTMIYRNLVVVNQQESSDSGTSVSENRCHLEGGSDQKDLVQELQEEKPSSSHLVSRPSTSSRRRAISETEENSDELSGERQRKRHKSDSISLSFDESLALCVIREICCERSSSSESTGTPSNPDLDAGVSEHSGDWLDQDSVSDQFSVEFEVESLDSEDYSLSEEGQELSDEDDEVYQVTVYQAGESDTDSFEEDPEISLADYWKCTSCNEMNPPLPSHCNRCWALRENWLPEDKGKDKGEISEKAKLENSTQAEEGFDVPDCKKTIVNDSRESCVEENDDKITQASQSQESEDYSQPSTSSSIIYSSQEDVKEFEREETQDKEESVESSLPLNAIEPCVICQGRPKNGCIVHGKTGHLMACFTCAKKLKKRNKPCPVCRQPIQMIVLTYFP
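test system = mammalian cells stably expressing self-ubiquitinating, self-degrading MDM2 E3–luciferase fusion | quantity = 2000 cells/well | incubation = cell settling 4 h, compound treatment 2 h, both 37 °C | signal = luminescence with SteadyLite reagent, 15 min at room temperature | evaluation = % enhancement relative to plate controls after blank subtraction | benchmarks = plate controls and plate blanks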
Cl transport mod – modulators of human KCC2 chloride dependent transport | Q9H2X9 | KCC2 cells, thallium flux FluoZin-2 fluorescence | B-score of Tl+ flux slope (higher = more flux/activation; lower = inhibition) at 10 µM | 190,000 tested, 2.2% active;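 active = thallium flux slope and its plate-corrected score both differing from the plate sample mean at a set confidence after two filtering rounds, in either direction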;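 also: slope of fluorescence scaled to starting intensity during 10 to 20 s after thallium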
ROMK mod – human ROMK K+ channel modulation, primary screen; P48048; Tet-inducible ROMK, thallium flux fluorescence; actives lie on both sides; B-score at 10 µM; 130,000 tested, 2% active;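 active = signal ratio slope over the read window, or its plate-corrected B-score, at least 3 SD from the plate mean, either direction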;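 also: B-score of the F/F0 ratio slope over 7 to 12 s after thallium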
Target sequence (P48048 whole entry, looked up): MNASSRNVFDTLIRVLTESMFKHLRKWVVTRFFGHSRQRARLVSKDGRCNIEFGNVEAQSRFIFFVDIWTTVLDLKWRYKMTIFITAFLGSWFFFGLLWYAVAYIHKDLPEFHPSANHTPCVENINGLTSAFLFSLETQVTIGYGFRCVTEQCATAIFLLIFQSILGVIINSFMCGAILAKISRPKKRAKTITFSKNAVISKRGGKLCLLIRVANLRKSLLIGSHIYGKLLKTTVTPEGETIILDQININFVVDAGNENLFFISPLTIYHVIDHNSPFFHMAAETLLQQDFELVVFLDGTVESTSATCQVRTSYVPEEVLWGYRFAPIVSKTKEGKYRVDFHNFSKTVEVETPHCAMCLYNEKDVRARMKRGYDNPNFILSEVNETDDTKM
p97 ATPase inh – human p97 ATPase inhibition; P55072; recombinant p97 ATPase, Kinase-Glo ATP luminescence, 3 h; inhibition, % at 8 µM; 220,000 tested, 0.42% active; in the data active = inhibition above about 15%;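 also: 0% = DMSO vehicle and 100% = wells lacking enzyme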
KCC2 secondary – confirmation of human KCC2 transport modulators; HEK293-KCC2, thallium flux, FluoZin2 fluorescence; hits give high values; shares compounds with Cl transport mod; AID 1713; normalised thallium flux (F/F0 slope) at 10 µM; 3,700 tested, 15% active;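 active = thallium flux slope above the same plate's solvent-only control mean plus 3 SD; inconclusive = the two replicate wells disagree; inactive = no significant difference from solvent-only control wells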
KCC2 bumet counter – thallium flux despite bumetanide block in KCC2 cells, secondary assay 3 | shares compounds with Cl transport mod | HEK293-KCC2 + bumetanide/ouabain, thallium flux FluoZin2; hits give high values | normalized thallium flux at 10 µM | 3,700 tested, 49% active | AID 1714;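 active = thallium entry rate above the same plate's blocked-transporter control wells by more than 3 SD; inconclusive = the two repeat wells disagree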;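 also: raw slope of fluorescence over initial fluorescence between 10 and 20 s after thallium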
KCC2 secondary2 – confirmation of human KCC2 transport modulators | shares compounds with Cl transport mod | HEK293-KCC2, thallium flux FluoZin2 fluorescence; actives lie on both sides; F/F0 rise rate, 10–20 s post-thallium | normalized thallium flux at 10 µM | 3,700 tested, 23% active | AID 1715;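 active = thallium flux slope more than 3 SD above or below the plate's solvent-only control mean, mostly below; inconclusive = the two repeat wells disagreed; inactive = no significant shift from solvent-only controls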;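 also: raw slope with 0.1% DMSO as baseline and bumetanide as block control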
HEK counter1 – counter-screen for KCC2 modulators: effect in parental HEK293 cells; 3,700 tested, 46% active; shares compounds with Cl transport mod; AID 1716; thallium flux rate (normalised fluorescence) at 10 µM; thallium flux FluoZin2, ouabain; baseline-ratio fluorescence slope, 10–20 s after thallium;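 active = thallium flux rate significantly above the same plate's solvent-only control wells, beyond their mean plus 3 SD; inconclusive = the two replicate wells gave conflicting results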
KCC2 retest ouab – KCC2 (human) modulation, ouabain retest; shares compounds with Cl transport mod; HEK293-KCC2, thallium flux FluoZin2 fluorescence; bidirectional: low = inhibitor, high = activator; raw Tl+ flux slope (below DMSO = inhibition, above = activation) at 10 µM; 3,700 tested, 48% active;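 active = thallium flux slope beyond 3 SD from same-plate DMSO control mean in most replicates, usually higher, sometimes lower; inconclusive = repeat tests gave conflicting results; inactive = no significant difference from controls in most replicates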;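 also: slope of initial-normalized fluorescence between seconds 10 and 20 after thallium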
HEK counter2 – acts in parental HEK cells, second KCC2 counter-screen. thallium flux slope at 10 µM. HEK293 parental, thallium flux FluoZin-2 fluorescence slope. 3,700 tested, 33% active. shares compounds with Cl transport mod;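 active = thallium flux slope above the same plate's solvent-control mean plus 3 SD in both duplicate wells; inconclusive = duplicate wells that disagreed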;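 also: run without ouabain in cells lacking the KCC2 cotransporter; slope of fluorescence scaled to its starting value between 10 and 20 s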
Numbers without * were called inactive; ? = inconclusive; . = no result shown. The list is not random: actives were taken first. Their share in the collection is about 3.4%.

SMILES | DTT redox prof | PKD1 inh | MDM2 E3 inh | Cl transport mod | ROMK mod | p97 ATPase inh | KCC2 secondary | KCC2 bumet counter | KCC2 secondary2 | HEK counter1 | KCC2 retest ouab | HEK counter2
CCCCC(CCC(=O)O)(C(=O)OCC)c1csc(N)n1 (centres undefined) | 3.4 | 1.9 | -16.2 | 0.732 | 1.07 | 1.2 | . | . | . | . | . | .
N#CCSc1nnc(-c2ccc(F)cc2)n1N | -0.6 | -1.0 | -9.6 | 0.118 | -0.067 | 1.4 | . | . | . | . | . | .
Cc1cc(C(=O)Nc2cccc(O)c2)c(C)o1 | 1.3 | -2.8 | -8.1 | -0.84 | . | -6.4 | . | . | . | . | . | .
Cc1cc(N2CCOCC2)nc(NCc2ccccc2)n1 | -11.9 | 1.4 | -4.1 | 1.04 | . | 0.4 | . | . | . | . | . | .
CCSS(=O)(=O)c1cccc2cccnc12 | . | . | -17.0 | 3.89* | . | 2.8 | ? | 0.00794* | 0.034 | 0.0101* | ? | 0.0138*
Cc1cc(C)c(C#N)c(N2CCN(Cc3ccccc3)CC2)n1 | 0.3 | -0.7 | -10.4 | -3.73* | -0.214 | -0.2 | 0.0168 | 0.00423 | ? | 0.00671 | 0.0141 | 0.00982
CCn1c(SCC#N)nc2c(c1=O)C1(CCCC1)Cc1ccccc1-2 | 0.5 | 5.8 | -10.9 | 16.8* | -0.00317 | -3.0 | 0.0148* | 0.0576* | 0.0368 | ? | 0.0395* | ?
CCCc1cc(=O)[nH]c(SCc2nc3ccccc3s2)n1 | -3.7 | -4.1 | -0.8 | -0.934 | . | -2.1 | . | . | . | . | . | .
COc1ccc(NC(=O)CCNS(=O)(=O)c2ccc(Br)s2)cc1 | -4.8 | -10.9 | -8.4 | 0.651 | . | -9.4 | . | . | . | . | . | .
C=CCc1cccc2cc(C(=O)NNC(=O)c3ccncc3)c(=O)oc12 | -0.5 | 4.8 | -11.0 | 4.79* | -1.82 | 1.1 | 0.00584 | 0.0043 | 0.0291 | 0.00758 | 0.0182 | 0.0102
CN(c1ccccc1)c1ccc(/C=C(\CCC(=O)O)c2nc3ccccc3s2)cc1[N+](=O)[O-] | 0.2 | 2.9 | -13.1 | -6.94* | -0.145 | -7.0 | 0.00526 | 0.00465 | 0.0212* | 0.00693 | 0.0117* | 0.00978
CC1CN(S(=O)(=O)c2ccc(NC(=O)CCCN3C(=O)c4ccccc4C3=O)cc2)CC(C)O1 (centres undefined) | -1.7 | -8.6 | -6.3 | . | . | 2.2 | . | . | . | . | . | .
Cc1ccc(S(=O)(=O)NCc2ccc(C(=O)N3CCN(Cc4ccccc4)CC3)cc2)cc1 | 0.0 | -5.1 | -32.2 | -2.62* | -1.79 | -1.8 | 0.00614 | ? | 0.0269* | 0.0072 | ? | 0.0103
Cc1nn(-c2cc(C(F)(F)F)ccc2Cl)c2nc(C(Cl)(Cl)Cl)[nH]c(=O)c12 | . | . | -14.1 | 50.3* | . | 5.0 | 0.00577 | 0.061* | 0.0483* | 0.0356* | 0.0483* | 0.0343*
C/C(=N\NC(=S)Nc1c(C)cccc1C)c1cc2ccccc2o1 | -0.3 | -0.8 | -22.5 | 8.64* | -0.0141 | -6.3 | 0.00639 | 0.0115* | 0.0309 | 0.0173* | ? | 0.0129*
Fc1ccc(COc2ccccc2CNc2nn[nH]n2)cc1 | -0.2 | 3.5 | -7.8 | -3.15 | . | 1.0 | . | . | . | . | . | .
Oc1c(N=NC(=S)Nc2ccccc2F)c2ccccc2n1Cc1ccc(F)cc1 | -1.0 | 11.0 | -13.5 | 8.29* | -0.052 | 4.5 | 0.0188 | 0.0297* | 0.0297 | 0.0128* | 0.0193 | 0.0144*
CN1CCN(C(=O)c2ccc3c(c2)S(=O)(=O)c2ccccc2C3=O)CC1 | 0.2 | -4.0 | 0.9 | 0.00445 | 0.64 | 0.9 | . | . | . | . | . | .
COc1ccc([C@@H]2Sc3ccccc3N(CCN(C)C)C(=O)[C@@H]2OC(C)=O)cc1 | 0.0 | -8.0 | . | 4.44* | -0.433 | 1.6 | 0.00652 | 0.00452 | 0.0295 | 0.00788 | 0.0188 | 0.0106
S=c1[nH]c(-c2ccccc2)cn1/N=C/c1ccc(Br)cc1 | -0.7 | -4.5 | 0.2 | 54.5* | 0.406 | 0.3 | 0.0112* | 0.0396* | 0.0319 | 0.0165* | 0.0481* | 0.0111*
CCOC(=O)c1ccccc1NC(=O)CN1C(=O)CCS(=O)(=O)c2ccccc21 | 2.5 | -4.1 | 5.7 | 0.398 | . | -2.9 | . | . | . | . | . | .
O=S(=O)(Nc1ccncc1Cl)c1cccc(Cl)c1Cl | . | . | -18.3 | 0.821 | . | 7.9 | . | . | . | . | . | .
O=C(Nc1ccc2oc(-c3ccccc3)nc2c1)c1ccc2c(c1)OCCO2 | 1.5 | -3.1 | -3.2 | -2.99* | 0.344 | 5.3 | 0.0079 | 0.00677 | 0.0295 | 0.00705 | 0.0348* | ?
O=C(O)CSc1nc(-c2cccs2)cc(C(F)(F)F)n1 | 0.8 | 8.9 | -15.7 | -0.0201 | 0.772 | -1.0 | . | . | . | . | . | .
CN(C)S(=O)(=O)N(CC(=O)NCCSCc1ccccc1)c1ccccc1 | -0.4 | -3.1 | -17.3 | -3.71* | -0.524 | -0.4 | 0.00624 | 0.006* | 0.0243* | 0.00707 | ? | 0.01
SMILES | DTT redox prof | PKD1 inh | MDM2 E3 inh | Cl transport mod | ROMK mod | p97 ATPase inh | KCC2 secondary | KCC2 bumet counter | KCC2 secondary2 | HEK counter1 | KCC2 retest ouab | HEK counter2
CCCCCCC(=O)NNC(=O)c1c(O)c2ccccc2n(CCC)c1=O | -0.2 | 2.4 | -1.8 | 2.63 | -0.116 | 6.5 | . | . | . | . | . | .
Cc1ccsc1-c1n[nH]c(=S)n1CC(C)C | -0.1 | 2.1 | -2.9 | 0.0183 | 1.29 | -3.5 | . | . | . | . | . | .
Cc1oc(C(C)(C)C)cc1C(N)=O | . | . | -23.1 | 0.201 | . | 8.4 | . | . | . | . | . | .
O=C(CCN1CCN(c2ccccc2)CC1)N/N=C/c1ccc(O)c(O)c1O | -1.0 | 4.3 | . | 0.241 | 1.34 | 9.9 | . | . | . | . | . | .
C/C(=N\NC(=O)c1ccc(Br)cc1)C1C(=O)c2ccccc2C1=O | -0.2 | 1.7 | 4.2 | -5.38* | -1.5 | -1.6 | 0.00593 | 0.00454 | 0.0228* | 0.00859 | ? | 0.0123
CC(C)(C)NC(=O)CN(Cc1ccc(F)cc1)C(=O)Cn1nnc(-c2ccc(F)cc2)n1 | 0.1 | 3.0 | 4.3 | -1.96 | -0.619 | 5.7 | . | . | . | . | . | .
COc1ccc2c(C)cc3n[nH]c(=S)n3c2c1 | . | . | -11.1 | 27.2* | . | 4.5 | 0.0229* | 0.0367* | ? | 0.0282* | 0.0306* | 0.0295*
COc1ccc(-c2nc(-c3ccccc3)c(-c3cccs3)[nH]2)cc1OC | -0.2 | -6.8 | 5.1 | -5.37* | -0.16 | 2.6 | 0.00941 | 0.00731 | 0.0319 | 0.00426 | 0.0184 | 0.0109
